Measurements from ChEMBL document CHEMBL1129333, “Synthesis and biological activities of flavonoid derivatives as A3 adenosine receptor antagonists” (J Med Chem, 1996).

Experiments:
[1] = target: T1, Adenosine receptor A3 (Homo sapiens, UniProt P0DMS8); assay: Binding affinity against human adenosine A3 receptor in HEK293 cells using [125I]AB-MECA […] radioligand.; type: cell-based
T1 sequence (P0DMS8 whole entry): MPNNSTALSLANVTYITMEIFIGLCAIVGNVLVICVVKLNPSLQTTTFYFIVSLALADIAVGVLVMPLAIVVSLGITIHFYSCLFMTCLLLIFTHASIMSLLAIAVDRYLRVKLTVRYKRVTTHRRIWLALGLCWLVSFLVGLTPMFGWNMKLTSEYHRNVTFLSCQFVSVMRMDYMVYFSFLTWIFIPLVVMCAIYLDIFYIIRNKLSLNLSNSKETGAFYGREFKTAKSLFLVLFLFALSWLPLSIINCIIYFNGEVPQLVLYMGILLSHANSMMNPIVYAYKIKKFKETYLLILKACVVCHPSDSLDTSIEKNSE

[2] = target: T2, Adenosine receptor A1 (Rattus norvegicus, UniProt P25099); assay: Binding affinity at Adenosine A1 receptor in rat brain membranes by [3H]PIA displacement.; type: cell membranes
T2 sequence (P25099 whole entry): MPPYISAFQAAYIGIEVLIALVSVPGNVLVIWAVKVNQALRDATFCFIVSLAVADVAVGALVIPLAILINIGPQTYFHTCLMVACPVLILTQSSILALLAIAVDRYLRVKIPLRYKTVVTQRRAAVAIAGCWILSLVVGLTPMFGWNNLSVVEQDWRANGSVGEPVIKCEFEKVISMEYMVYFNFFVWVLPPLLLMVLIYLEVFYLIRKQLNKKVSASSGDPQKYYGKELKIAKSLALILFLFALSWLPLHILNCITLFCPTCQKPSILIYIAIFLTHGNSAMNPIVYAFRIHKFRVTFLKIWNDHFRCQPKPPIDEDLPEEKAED

[3] = target: T3, Adenosine A2 receptor (Rattus norvegicus) (UniProt P29276+P30543); assay: Percentage inhibition against Adenosine A2 receptor in rat striatal membranes using [3H]-CGS- 21680; type: cell membranes; conditions: Striatum, Membrane, concentration not given here
Procedure, shortened: (§1)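 Rat striatal membranes, prepared with adenosine deaminase (3 units/mL) including a 30 min, 30 °C preincubation, ADA also present during radioligand incubation; [3H]CGS 21680 displacement. Test compounds from DMSO stocks, final DMSO ≤1%, at least five concentrations spanning 3 orders of magnitude.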

[4] = target: T3, Adenosine A2 receptor (Rattus norvegicus); assay: Percent displacement at 10e-4 M against Adenosine A2 receptor in rat striatal membranes using [3H]-CGS- 21680; type: cell membranes; conditions: Striatum, Membrane; procedure, shortened: as §1
[5] = tested on: Adenosine A1 receptor (Rattus norvegicus) / A3 receptor (Homo sapiens); assay: Ratio of binding affinities between rA1 and human A3.
[6] = target: T4, Adenosine receptor A1 (Rattus norvegicus) (UniProt P25099); assay: Percent displacement against Adenosine A1 receptor in rat brain membranes using [3H]PIA at 10e-4 M; type: cell membranes
T4 sequence (whole entry): T2 sequence (P25099 whole entry)

[7] = target: Adenosine A2 receptor (Rattus norvegicus, UniProt P29276+P30543); assay: Binding affinity at Adenosine A2 receptor in rat striatal membranes by [3H]-CGS- 21680 displacement.; type: cell membranes, Striatum, Membrane; procedure, shortened: as §1
[8] = target: T4, Adenosine receptor A1 (Rattus norvegicus); assay: Percent inhibition at 10e-4 M against Adenosine A1 receptor in rat brain membranes using [3H]-PIA; type: cell membranes
[9] = target: Adenylate cyclase type 2 (Rattus norvegicus) (UniProt P26769); assay: Percent inhibition against adenylyl cyclase was measured using IB-MECA […] at 10E-6; type: functional; conditions: concentration not given here
Adenylate cyclase type 2 (Rattus norvegicus), sequence (P26769 whole entry): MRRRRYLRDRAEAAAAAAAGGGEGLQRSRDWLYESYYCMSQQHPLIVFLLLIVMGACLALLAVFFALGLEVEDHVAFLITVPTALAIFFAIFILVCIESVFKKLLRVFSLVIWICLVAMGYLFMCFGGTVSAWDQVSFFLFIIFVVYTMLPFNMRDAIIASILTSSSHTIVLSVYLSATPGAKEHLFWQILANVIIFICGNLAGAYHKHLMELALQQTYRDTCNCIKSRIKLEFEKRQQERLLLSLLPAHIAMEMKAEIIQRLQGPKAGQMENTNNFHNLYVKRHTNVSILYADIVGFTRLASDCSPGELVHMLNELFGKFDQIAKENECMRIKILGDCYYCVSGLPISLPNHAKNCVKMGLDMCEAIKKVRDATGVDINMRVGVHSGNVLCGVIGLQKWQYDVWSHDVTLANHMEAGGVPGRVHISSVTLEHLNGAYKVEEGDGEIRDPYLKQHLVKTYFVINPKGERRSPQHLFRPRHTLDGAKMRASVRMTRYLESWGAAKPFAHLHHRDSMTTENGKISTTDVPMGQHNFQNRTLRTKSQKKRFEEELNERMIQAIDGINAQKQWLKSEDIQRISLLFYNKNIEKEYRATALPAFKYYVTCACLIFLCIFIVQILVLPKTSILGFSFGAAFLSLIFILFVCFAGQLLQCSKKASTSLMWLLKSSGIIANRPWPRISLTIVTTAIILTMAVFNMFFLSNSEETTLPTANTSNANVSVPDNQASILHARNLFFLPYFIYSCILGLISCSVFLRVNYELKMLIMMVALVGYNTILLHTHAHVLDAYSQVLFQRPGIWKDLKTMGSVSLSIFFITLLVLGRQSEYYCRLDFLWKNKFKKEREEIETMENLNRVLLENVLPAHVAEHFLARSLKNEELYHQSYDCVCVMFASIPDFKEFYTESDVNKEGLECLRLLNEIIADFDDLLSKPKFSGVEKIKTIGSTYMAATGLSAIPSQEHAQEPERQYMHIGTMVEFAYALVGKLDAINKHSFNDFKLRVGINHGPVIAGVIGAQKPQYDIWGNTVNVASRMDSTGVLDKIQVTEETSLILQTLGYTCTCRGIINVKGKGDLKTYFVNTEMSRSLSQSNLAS
Procedure, shortened: (§2)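 Membranes from CHO cells stably expressing rat A3 receptor (grown in F-12, 10% FBS, 37 °C, 5% CO2); [α-32P]ATP added with 1 μM forskolin and papaverine as phosphodiesterase inhibitor.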

[10] = target: T5, Adenosine receptor A3 (Rattus norvegicus) (UniProt P28647); assay: (§3) Binding affinity for [125I]AB-MECA against rat Adenosine A3 receptor; conditions: concentration not given here
T5 sequence (whole entry): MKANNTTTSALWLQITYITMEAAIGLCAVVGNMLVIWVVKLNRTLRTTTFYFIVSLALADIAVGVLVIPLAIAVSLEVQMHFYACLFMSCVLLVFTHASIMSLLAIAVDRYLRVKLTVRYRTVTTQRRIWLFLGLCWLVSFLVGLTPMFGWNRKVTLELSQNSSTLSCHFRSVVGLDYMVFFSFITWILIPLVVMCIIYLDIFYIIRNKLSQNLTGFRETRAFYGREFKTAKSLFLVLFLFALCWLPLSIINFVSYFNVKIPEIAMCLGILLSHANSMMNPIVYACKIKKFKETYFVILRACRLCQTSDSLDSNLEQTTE

[11] = target: Adenylate cyclase type 2 (Rattus norvegicus) (UniProt P26769); assay: Percent inhibition against adenylyl cyclase was measured using IB-MECA […] at 10E-7; type: functional; conditions: concentration not given here; procedure, shortened: as §2
[12] = target: T3, Adenosine A2 receptor (Rattus norvegicus); assay: Percent inhibition against Adenosine A2 receptor in rat striatal membranes using [3H]-CGS- 21680; type: cell membranes; conditions: Striatum, Membrane, concentration not given here; procedure, shortened: as §1
[13] = target: T6, Adenosine receptor A3 (Homo sapiens) (UniProt P0DMS8); assay: Binding affinity against human Adenosine A3 receptor in HEK293 cells using [125I]AB-MECA […]; type: cell-based
T6 sequence (whole entry): T1 sequence (P0DMS8 whole entry)
Procedure, shortened: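 Membranes of HEK-293 cells stably expressing human A3 receptor (0.3 mg protein/mL) in 50 mM Tris, 10 mM Mg2+, 1 mM EDTA, pH 8.0, with 0.3 nM [125I]AB-MECA final. Duplicate 1 h incubations at 25 °C, filtration over GF/B, gamma counting; nonspecific binding with 100 μM (R)-PIA; DMSO ≤1%.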

[14] = target: T4, Adenosine receptor A1 (Rattus norvegicus); assay: Percentage inhibition against Adenosine A1 receptor in rat brain membranes using [3H]-PIA; type: cell membranes; parameters: concentration or dose not given beside the values; conditions: concentration not given here
[15] = target: T7, Adenosine receptor A3 (Rattus norvegicus, UniProt P28647); assay: as §3
T7 sequence (P28647 whole entry): T5 sequence (whole entry)

Nc1nc2ncc(NCc3ccc(C(=O)NC(CCC(=O)O)C(=O)O)cc3)nc2c(=O)[nH]1 (stereo unspecified)
Ki [1]: 28 µM

O=C1CC(c2ccc(O)cc2)Oc2ccccc21 (stereo unspecified) [4'-HYDROXY-FLAVANONE]
Ki [1]: 42.8 µM
Ki [2]: 11.5 µM
inhibition [3]: 35%

COc1c2ccoc2cc2oc(/C=N/c3ccccc3)cc(=O)c12
Ki [1]: 9.18 µM
Displacement [4]: < 10%
Ratio [5]: > 20
Displacement [6]: < 10%

COc1cc(OC)c(-c2oc3ccccc3c(=O)c2O)c(OC)c1
Displacement [4]: < 10%
Ratio [5]: 0.15

COc1cc2oc(-c3ccc(O)cc3O)c(CC=C(C)C)c(=O)c2c(O)c1/C=C/C(C)C [ARTOCARPIN]
Ki [1]: 4.59 µM
Displacement [4]: < 10%
Ki [2]: 9.09 µM

CCOc1cc(O)c2c(=O)c(OCC)c(-c3ccccc3)oc2c1
Ki [7]: 63.8 µM

O=c1c(O)c(-c2ccccc2)oc2cc(O)cc(O)c12 [GALANGIN]
Ki [7]: 0.966 µM

COc1ccc2c(c1)C(=O)[C@H](O)[C@@H](/C=C/c1ccccc1)O2 (relative stereo)
Displacement [4]: < 10%
Displacement [8]: < 10%
inhibition [9]: 39.2%
inhibition [10]: 43%
Ratio [5]: > 8
inhibition [11]: 25.9%

CCOc1ccc(-c2oc3cc(OCC)cc(OCC)c3c(=O)c2OCC)c(OCC)c1
Ki [7]: 26.8 µM

CCOc1c2ccoc2cc2oc(/C=C/C=C/c3ccccc3)cc(=O)c12
Ki [1]: 45.5 µM
Ratio [5]: > 4
Ki [7]: 167 µM
Displacement [6]: < 10%

O=C1CC(c2ccccc2O)Oc2ccccc21 (stereo unspecified) [2'-HYDROXY-FLAVANONE]
Ki [7]: 17.6 µM

COc1c2ccoc2cc2oc(C=O)cc(=O)c12
inhibition [12]: 25%
Ratio [5]: > 2
Displacement [6]: < 10%

COc1c2ccoc2cc2oc(/C=C/C=C/c3ccccc3)cc(=O)c12
Displacement [4]: < 10%
Displacement [6]: < 10%
Displacement [13]: < 10%

O=c1c(O)c(-c2ccc(O)cc2O)oc2cc(O)cc(O)c12 [MORIN]
Ki [7]: 17.3 µM

CCCOc1cc(OCCC)c2c(=O)c(OCCC)c(-c3ccccc3)oc2c1
Ratio [5]: 3.5

CCOc1ccc(-c2oc3cc(OCC)cc(O)c3c(=O)c2OCC)c(OCC)c1
Displacement [4]: < 10%
Ratio [5]: > 40
Displacement [6]: < 10%

O=c1cc(-c2ccccc2)oc2ccccc12 [FLAVONE]
Ki [7]: 3.45 µM

O=c1c(Cl)c(-c2ccccc2)oc2ccccc12
Ki [1]: 11.5 µM
Ki [2]: 2.48 µM
Ki [7]: 25.1 µM

Cc1cc(C)c(-c2oc3ccc(Cl)cc3c(=O)c2Cl)c(C)c1
Ki [1]: 5.24 µM
inhibition [14]: 37%
Displacement [4]: < 10%

O=S(=O)(c1cccc2cnccc12)N1CCNCC1
Ki [1]: 25 µM

O=c1cc(-c2ccccc2)oc2ccc(Cl)cc12
inhibition [14]: 28%
Displacement [4]: < 10%

COc1c2ccoc2cc2oc(/C=C/c3ccccc3)cc(=O)c12
Ratio [5]: 0.37
Ki [7]: 11.5 µM

C=C1C(C)C2C(Cc3ccccc3)NC(=O)C23C(OC(C)=O)/C=C\C(C)(O)CC(C)C/C=C/C3C1O (stereo unspecified)
Ki [1]: 23 µM

CCOc1c2ccoc2cc2oc(/C=C/c3ccccc3)cc(=O)c12
inhibition [9]: 40.9%
Ki [7]: 33.8 µM
Ki [15]: 12.3 µM
inhibition [11]: 21.2%

COc1cc(OC)c2c(=O)c(OC)c(-c3ccccc3)oc2c1
Ki [7]: 6.45 µM

O=c1ccnc2ccccn12
Ki [1]: 48 µM

COc1cc(O)c2c(c1)OC(c1ccc(O)cc1)CC2=O (stereo unspecified)
Ki [7]: 35.6 µM

CCOc1cc(OCC)c2c(=O)c(OCC)c(-c3ccccc3)oc2c1
inhibition [9]: 19.1%
Ki [7]: 3.31 µM
Ki [15]: 18.2 µM
inhibition [11]: 2.2%

O=C1c2ccccc2OC(c2ccccc2O)C1O (stereo unspecified)
Displacement [4]: < 10%
Ki [2]: 91.9 µM
Ratio [5]: < 1
inhibition ([13]; concentration not given here): 27%

O=c1c(Cl)c(-c2ccccc2)oc2ccc(Cl)cc12
Ki [1]: 0.741 µM
inhibition [14]: 15%
Ratio [5]: > 100
Ki [7]: 54.5 µM

CSc1sc(C(=O)NN)c2c1C=CCC2
Ki [1]: 13 µM

COc1c2ccoc2cc2oc(C)cc(=O)c12 [VISNAGIN]
inhibition [14]: 36%
Ki [7]: 42.4 µM

COc1ccc(-c2oc3cc(OC)cc(OC)c3c(=O)c2OC)c(OC)c1
Ki [7]: 46.7 µM

OC12CCCCC1=Nc1ccccc12 (stereo unspecified)
Ki [1]: 22 µM

OCCN(CCO)C1=NC(N2CCCCC2)c2nc(N(CCO)CCO)nc(N3CCCCC3)c2N1 (stereo unspecified)
Ki [1]: 19 µM
